# Test results taken from ChEMBL document CHEMBL4316603, “Fluorination of Photoswitchable Muscarinic Agonists Tunes Receptor Pharmacology and Photochromic Properties” (J Med Chem, 2019).
# Molecular target: Muscarinic acetylcholine receptor
# Assay: Displacement of [3H]-QNB from muscarinic receptor in rat brain membranes incubated for 45 mins under dark conditions by radioligand binding assay
# Format: cell membranes
# Details: not given
# How it was run: (§1)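 Rat brain cortex membranes (meninges and white matter removed, homogenized and centrifuged twice at 50,000 x g, stored at -80 °C). Each tube held 20 μg membrane protein, 200 pM [³H]QNB and competitor at varying concentrations in 10 mM Tris-HCl pH 7.0 with 6 mM MgCl₂, incubated 45 min at 25 °C. Nonspecific binding was defined with 2 μM atropine. Samples were filtered on glass fiber, washed twice with ice-cold buffer and counted by scintillation.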
row,pIC50,Compound
1,5.25,C[N+](C)(CC#CCOC1=NOCC1)Cc1cc(F)c(/N=N/c2c(F)cccc2F)c(F)c1.[Br-]
2,6.82,C[N+](C)(CC#CCOC1=NOCC1)Cc1cc(F)c(/N=N/c2c(F)cc(C[N+](C)(C)CC#CCOC3=NOCC3)cc2F)c(F)c1.[Br-].[Br-]
3,5.15,C[N+](C)(CC#CCOC1=NOCC1)Cc1ccc(/N=N/c2ccccc2)cc1.[Br-]

# Molecular target: T1, Muscarinic acetylcholine receptor M1 (Homo sapiens, UniProt P11229)
# T1 sequence (P11229 whole entry): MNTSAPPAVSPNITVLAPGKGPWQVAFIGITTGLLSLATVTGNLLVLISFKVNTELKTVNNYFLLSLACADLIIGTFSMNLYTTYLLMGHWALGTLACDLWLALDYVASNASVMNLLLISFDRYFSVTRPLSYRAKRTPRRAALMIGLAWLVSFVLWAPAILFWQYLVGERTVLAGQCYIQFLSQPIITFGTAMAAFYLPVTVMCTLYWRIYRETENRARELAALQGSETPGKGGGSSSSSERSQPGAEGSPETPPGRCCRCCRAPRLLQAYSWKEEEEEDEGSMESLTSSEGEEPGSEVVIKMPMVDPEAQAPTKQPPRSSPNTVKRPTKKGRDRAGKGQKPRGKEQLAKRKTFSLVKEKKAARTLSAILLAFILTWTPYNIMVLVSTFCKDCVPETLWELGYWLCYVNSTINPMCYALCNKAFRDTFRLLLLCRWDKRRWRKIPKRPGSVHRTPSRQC
# Assay: Agonist activity at human muscarinic M1 receptor expressed in HEK293T cells co-expressing Galpha subunit and PLC-beta3 by split luciferase complementation assay
# Format: cell-based
# Details: not given
row,pEC50,Compound
1,7.14,C[N+](C)(CC#CCOC1=NOCC1)Cc1cc(F)c(/N=N\c2c(F)cccc2F)c(F)c1.[Br-]
2,7.2,C[N+](C)(CC#CCOC1=NOCC1)Cc1cc(F)c(/N=N/c2c(F)cccc2F)c(F)c1.[Br-]
3,8.97,C[N+](C)(CC#CCOC1=NOCC1)Cc1cc(F)c(/N=N/c2c(F)cc(C[N+](C)(C)CC#CCOC3=NOCC3)cc2F)c(F)c1.[Br-].[Br-]
4,7.49,C[N+](C)(CC#CCOC1=NOCC1)Cc1ccc(/N=N\c2ccc(C[N+](C)(C)CC#CCOC3=NOCC3)cc2)cc1.[Br-].[Br-]
5,8.3,C[N+](C)(CC#CCOC1=NOCC1)Cc1cc(F)c(/N=N\c2c(F)cc(C[N+](C)(C)CC#CCOC3=NOCC3)cc2F)c(F)c1.[Br-].[Br-]

# The remaining lines, values behind:
row,Compound,pEC50
1,C[N+](C)(C)CC#CCOC1=NOCC1,8.9
2,C[N+](C)(CC#CCOC1=NOCC1)CCCCCC[N+](C)(C)CC#CCOC1=NOCC1,6.77
3,C[N+](C)(CC#CCOC1=NOCC1)CCCC[N+](C)(C)CC#CCOC1=NOCC1,6.49
4,C[N+](C)(CC#CCOC1=NOCC1)CCCCCCCC[N+](C)(C)CC#CCOC1=NOCC1,6.89
5,C[N+](C)(CC#CCOC1=NOCC1)Cc1ccc(/N=N/c2ccccc2)cc1.[Br-],5.49
6,C[N+](C)(CC#CCOC1=NOCC1)Cc1ccc(/N=N\c2ccccc2)cc1.[Br-],5.68
7,C[N+](C)(CC#CCOC1=NOCC1)CCCCCCCCCC[N+](C)(C)CC#CCOC1=NOCC1,7.86

# Test system: not listed separately
# Assay: Chemical stability of the compound at 50 uM incubated for 120 mins under dark conditions by UV-vis spectroscopic analysis
# Format: physicochemical
# Details: 2 h
row,Stability,Compound
1,Stable,C[N+](C)(CC#CCOC1=NOCC1)Cc1cc(F)c(/N=N\c2c(F)cccc2F)c(F)c1.[Br-]
2,Stable,C[N+](C)(CC#CCOC1=NOCC1)Cc1cc(F)c(/N=N/c2c(F)cccc2F)c(F)c1.[Br-]
3,Stable,C[N+](C)(CC#CCOC1=NOCC1)Cc1cc(F)c(/N=N/c2c(F)cc(C[N+](C)(C)CC#CCOC3=NOCC3)cc2F)c(F)c1.[Br-].[Br-]
4,Stable,C[N+](C)(CC#CCOC1=NOCC1)Cc1ccc(/N=N\c2ccc(C[N+](C)(C)CC#CCOC3=NOCC3)cc2)cc1.[Br-].[Br-]
5,Stable,C[N+](C)(CC#CCOC1=NOCC1)Cc1cc(F)c(/N=N\c2c(F)cc(C[N+](C)(C)CC#CCOC3=NOCC3)cc2F)c(F)c1.[Br-].[Br-]

# Second part, the compound before the results:
row,Compound,Stability
1,C[N+](C)(CC#CCOC1=NOCC1)Cc1ccc(/N=N/c2ccccc2)cc1.[Br-],Stable
2,C[N+](C)(CC#CCOC1=NOCC1)Cc1ccc(/N=N\c2ccccc2)cc1.[Br-],Stable

# Molecular target: Muscarinic acetylcholine receptor
# Assay: Displacement of [3H]-QNB from muscarinic receptor in rat brain membranes incubated for 45 mins under irradiation exposure at 365 nm by radioligand binding assay
# Format: cell membranes
# Details: not given
# How it was run: as §1
row,pIC50,Compound
1,5.4,C[N+](C)(CC#CCOC1=NOCC1)Cc1cc(F)c(/N=N/c2c(F)cccc2F)c(F)c1.[Br-]
2,6.44,C[N+](C)(CC#CCOC1=NOCC1)Cc1cc(F)c(/N=N/c2c(F)cc(C[N+](C)(C)CC#CCOC3=NOCC3)cc2F)c(F)c1.[Br-].[Br-]
3,5.13,C[N+](C)(CC#CCOC1=NOCC1)Cc1ccc(/N=N/c2ccccc2)cc1.[Br-]
